Structures are written as SMILES. Activity calls are given as the source filed them. No cut-off for these calls is given here.

One data set concerns HSC-2. As to the kind of experiment: Induction of apoptosis in human HSC2 cells assessed as PARP1 cleavage at 0.4 uM after 24 hrs by SDS-PAGE method. Format: functional, cell-based.
Conditions: not given
The method, boiled down: (§1)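 HSC-2 cells grown in 6-well plates for 24 h, then exposed to 0.1, 0.2, 0.3 and 0.4 µM for 24 h. Cells scraped into lysis buffer and run on 8% SDS-PAGE, then transferred to PVDF. Cleaved PARP (Asp214) detected with a human-specific antibody on X-ray film.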
In the case of `COCCSCCC(=O)N1C/C(=C\c2ccc(OC)c(OC)c2)C(=O)/C(=C/c2ccc(OC)c(OC)c2)C1`, the result was Active.

In another data set the test system is HSC-3. As to the kind of experiment: Potency index, ratio of CC50 for mephalan to CC50 for test compound against human HSC3 cells. Format: functional.
Conditions: not given
In the case of `COCCSCCC(=O)N1C/C(=C\c2ccc([N+](=O)[O-])cc2)C(=O)/C(=C/c2ccc([N+](=O)[O-])cc2)C1`, the Ratio is reported as 35.

A further data set relates to HSC-2. As to the kind of experiment: Induction of apoptosis in human HSC2 cells assessed as cell death after 24 hrs by Annexin-V-FITC/PI-based flow cytometric analysis. It is filed as functional.
Conditions: not given
The method, boiled down: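 HSC-2 cells treated in RPMI for 24 h at 37 °C at 0.5, 1.0 and 2.0 µM. Early and late apoptotic fractions measured by flow cytometry after Annexin-V-FITC/propidium iodide staining.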
Background: Flow cytometry measures light scatter and fluorescence of single cells or particles in a stream.
Take `COCCSCCC(=O)N1C/C(=C\c2ccc([N+](=O)[O-])cc2)C(=O)/C(=C/c2ccc([N+](=O)[O-])cc2)C1`: the Activity entry was “Dose-dependent effect”.

Tested on in the next data set: not listed separately
As to the kind of experiment: Cytotoxicity against human HSC4 cells after 48 hrs by MTT assay. As to conditions: HSC-4, 48 h. Format: functional. The method in brief: (§2)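 Oral carcinoma (HSC-2, HSC-3, HSC-4) and nonmalignant HGF and HPLF cells incubated with graded compound concentrations at 37 °C for 48 h in DMEM plus 10% heat-inactivated FBS. Viability read by MTT. CC50 from duplicate runs, differing by under 10% at each concentration.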
On the technique in general: Formazan colour is commonly taken as a measure of viable cells.
In turn, `N[C@@H](Cc1ccc(N(CCCl)CCCl)cc1)C(=O)O` [MELPHALAN] registered a CC50 of 11100 nM.

Compound `COCCSCCC(=O)N1C/C(=C\c2ccc([N+](=O)[O-])cc2)C(=O)/C(=C/c2ccc([N+](=O)[O-])cc2)C1` registered a CC50 of 300 nM.

`COCCSCCC(=O)N1C/C(=C\c2ccc(OC)c(OC)c2)C(=O)/C(=C/c2ccc(OC)c(OC)c2)C1` yielded a CC50 of 860 nM.

Tested on in the next data set: not listed separately
As to the kind of experiment: Cytotoxicity against human HSC3 cells after 48 hrs by MTT assay. It is filed as functional. As to conditions: HSC-3, 48 h. The method, boiled down: as §2
`N[C@@H](Cc1ccc(N(CCCl)CCCl)cc1)C(=O)O` [MELPHALAN] displayed a CC50 of 9900 nM.

In turn, `COCCSCCC(=O)N1C/C(=C\c2ccc([N+](=O)[O-])cc2)C(=O)/C(=C/c2ccc([N+](=O)[O-])cc2)C1` yielded a CC50 of 390 nM.

`COCCSCCC(=O)N1C/C(=C\c2ccc(OC)c(OC)c2)C(=O)/C(=C/c2ccc(OC)c(OC)c2)C1` had a CC50 of 1220 nM.

A further data set has as its system HSC-2. As to the kind of experiment: Potency index, ratio of CC50 for mephalan to CC50 for test compound against human HSC2 cells. It is filed as functional.
Conditions: not given
For the compound `COCCSCCC(=O)N1C/C(=C\c2ccc([N+](=O)[O-])cc2)C(=O)/C(=C/c2ccc([N+](=O)[O-])cc2)C1`, the Ratio amounted to 35.

Another data set relates to HSC-4. As to the kind of experiment: Selectivity index, ratio of average CC50 for human HGF and HPLF cells to CC50 for human HSC4 cells. As to conditions: pooled result: one value given for 2 cell lines, strains, targets or settings.
Consider `N[C@@H](Cc1ccc(N(CCCl)CCCl)cc1)C(=O)O` [MELPHALAN], for which the “Selectivity Index” value was determined as 6.99.

In the case of `COCCSCCC(=O)N1C/C(=C\c2ccc([N+](=O)[O-])cc2)C(=O)/C(=C/c2ccc([N+](=O)[O-])cc2)C1`, the “Selectivity Index” value worked out at 10.2.

With `COCCSCCC(=O)N1C/C(=C\c2ccc(OC)c(OC)c2)C(=O)/C(=C/c2ccc(OC)c(OC)c2)C1`, the “Selectivity Index” value amounted to 10.4.

Tested on in a further data set: not listed separately
As to the kind of experiment: Cytotoxicity against human Molt4/C8 cells after 72 hrs by MTT assay. It is filed as functional, cell-based. As to conditions: MOLT-4, 72 h. The method, boiled down: (§3)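 Leukemic cells exposed to a concentration series of each compound in RPMI 1640 medium at 37 °C, 72 h for Molt4/C8 and CEM, 48 h for L1210.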
`N[C@@H](Cc1ccc(N(CCCl)CCCl)cc1)C(=O)O` [MELPHALAN] came in with an IC50 of 3480 nM.

Regarding `COCCSCCC(=O)N1C/C(=C\c2ccc([N+](=O)[O-])cc2)C(=O)/C(=C/c2ccc([N+](=O)[O-])cc2)C1`, the IC50 is 1370 nM.

`COCCSCCC(=O)N1C/C(=C\c2ccc(OC)c(OC)c2)C(=O)/C(=C/c2ccc(OC)c(OC)c2)C1` yielded an IC50 of 1810 nM.

For a further data set, the system named is HSC-2. As to the kind of experiment: Selectivity index, ratio of average CC50 for human HGF and HPLF cells to CC50 for human HSC2 cells. As to conditions: pooled result: one value given for 2 cell lines, strains, targets or settings.
As for `N[C@@H](Cc1ccc(N(CCCl)CCCl)cc1)C(=O)O` [MELPHALAN], the “Selectivity Index” value came out at 4.65.

For the compound `COCCSCCC(=O)N1C/C(=C\c2ccc([N+](=O)[O-])cc2)C(=O)/C(=C/c2ccc([N+](=O)[O-])cc2)C1`, the “Selectivity Index” value stood at 7.65.

Consider `COCCSCCC(=O)N1C/C(=C\c2ccc(OC)c(OC)c2)C(=O)/C(=C/c2ccc(OC)c(OC)c2)C1`, for which the “Selectivity Index” value is recorded as 22.4.

Another data set relates to CCRF-CEM. As to the kind of experiment: Cytotoxicity against human CEM cells after 72 hrs by MTT assay.
Conditions: not given
Format: functional, cell-based. The method, boiled down:
as §3
The compound `N[C@@H](Cc1ccc(N(CCCl)CCCl)cc1)C(=O)O` [MELPHALAN] gave an IC50 of 1740 nM.

`COCCSCCC(=O)N1C/C(=C\c2ccc([N+](=O)[O-])cc2)C(=O)/C(=C/c2ccc([N+](=O)[O-])cc2)C1` yielded an IC50 of 1290 nM.

The compound `COCCSCCC(=O)N1C/C(=C\c2ccc(OC)c(OC)c2)C(=O)/C(=C/c2ccc(OC)c(OC)c2)C1` showed an IC50 of 1840 nM.

Tested on in another data set: not listed separately
As to the kind of experiment: Cytotoxicity against human HPLF cells after 48 hrs by MTT assay. Format: cell-based.
Conditions: not given
The method in brief: as §2
`N[C@@H](Cc1ccc(N(CCCl)CCCl)cc1)C(=O)O` [MELPHALAN] displayed a CC50 at 48 h of 77100 nM.

Take `COCCSCCC(=O)N1C/C(=C\c2ccc([N+](=O)[O-])cc2)C(=O)/C(=C/c2ccc([N+](=O)[O-])cc2)C1`: the half-maximal cytotoxic concentration (CC50) at 48 h was 2590 nM.

The compound `COCCSCCC(=O)N1C/C(=C\c2ccc(OC)c(OC)c2)C(=O)/C(=C/c2ccc(OC)c(OC)c2)C1` gave a CC50 at 48 h of 8070 nM.

The test system of a further data set is HSC-4. As to the kind of experiment: Potency index, ratio of CC50 for mephalan to CC50 for test compound against human HSC4 cells. Format: functional.
Conditions: not given
Regarding `COCCSCCC(=O)N1C/C(=C\c2ccc([N+](=O)[O-])cc2)C(=O)/C(=C/c2ccc([N+](=O)[O-])cc2)C1`, the Ratio stood at 35.

Another data set concerns HSC-2. As to the kind of experiment: Induction of apoptosis in human HSC2 cells assessed as PARP1 cleavage after 24 hrs by SDS-PAGE method. Format: functional, cell-based.
Conditions: not given
The method in brief:
as §1
As to `COCCSCCC(=O)N1C/C(=C\c2ccc([N+](=O)[O-])cc2)C(=O)/C(=C/c2ccc([N+](=O)[O-])cc2)C1`, the Activity entry was “Dose-dependent effect”.

Tested on in another data set: not listed separately
As to the kind of experiment: Cytotoxicity against human HGF cells after 48 hrs by MTT assay. Format: cell-based.
Conditions: not given
The method, boiled down:
as §2
As for `N[C@@H](Cc1ccc(N(CCCl)CCCl)cc1)C(=O)O` [MELPHALAN], the CC50 at 48 h turned out to be 78000 nM.

`COCCSCCC(=O)N1C/C(=C\c2ccc([N+](=O)[O-])cc2)C(=O)/C(=C/c2ccc([N+](=O)[O-])cc2)C1` came in with a cytotoxic concentration (CC50) at 48 h of 3520 nM.

For `COCCSCCC(=O)N1C/C(=C\c2ccc(OC)c(OC)c2)C(=O)/C(=C/c2ccc(OC)c(OC)c2)C1`, the CC50 at 48 h turned out to be 9830 nM.

For another data set, the system named is HSC-3. As to the kind of experiment: Selectivity index, ratio of average CC50 for human HGF and HPLF cells to CC50 for human HSC3 cells. As to conditions: pooled result: one value given for 2 cell lines, strains, targets or settings.
For `N[C@@H](Cc1ccc(N(CCCl)CCCl)cc1)C(=O)O` [MELPHALAN], the “Selectivity Index” value is given as 7.84.

For `COCCSCCC(=O)N1C/C(=C\c2ccc([N+](=O)[O-])cc2)C(=O)/C(=C/c2ccc([N+](=O)[O-])cc2)C1`, the “Selectivity Index” value is on record as 7.85.

For the compound `COCCSCCC(=O)N1C/C(=C\c2ccc(OC)c(OC)c2)C(=O)/C(=C/c2ccc(OC)c(OC)c2)C1`, the “Selectivity Index” value was determined as 7.34.

For the next data set, the system named is L1210. As to the kind of experiment: Cytotoxicity against mouse L1210 cells after 48 hrs by MTT assay. As to conditions: L1210, 48 h. It is filed as functional, cell-based. The method, boiled down:
as §3
`N[C@@H](Cc1ccc(N(CCCl)CCCl)cc1)C(=O)O` [MELPHALAN] registered an IC50 of 5940 nM.

With `COCCSCCC(=O)N1C/C(=C\c2ccc([N+](=O)[O-])cc2)C(=O)/C(=C/c2ccc([N+](=O)[O-])cc2)C1`, the IC50 stood at 2130 nM.

`COCCSCCC(=O)N1C/C(=C\c2ccc(OC)c(OC)c2)C(=O)/C(=C/c2ccc(OC)c(OC)c2)C1` came in with an IC50 of 1570 nM.

Tested on in the next data set: not listed separately
As to the kind of experiment: Cytotoxicity against human HSC2 cells after 48 hrs by MTT assay. It is filed as functional. As to conditions: HSC-2, 48 h. The method, boiled down:
as §2
In turn, `N[C@@H](Cc1ccc(N(CCCl)CCCl)cc1)C(=O)O` [MELPHALAN] displayed a 50% cytotoxic concentration (CC50) of 16700 nM.

With `COCCSCCC(=O)N1C/C(=C\c2ccc([N+](=O)[O-])cc2)C(=O)/C(=C/c2ccc([N+](=O)[O-])cc2)C1`, the midpoint of cytotoxicity, the CC50, lay at 400 nM.

With `COCCSCCC(=O)N1C/C(=C\c2ccc(OC)c(OC)c2)C(=O)/C(=C/c2ccc(OC)c(OC)c2)C1`, half-maximal cytotoxicity (CC50) was put at 400 nM.

Usually CC50 stands for the concentration at which the toxic effect on the cells reaches its halfway point. Lower therefore signals harm at low concentration. As usually defined, the IC50 is the midpoint of a concentration-inhibition curve. Low values mean greater potency in that assay, high ones weaker potency in that assay.

(Values after ChEMBL document CHEMBL3785069, “Tumour-specific cytotoxicity and structure-activity relationships of novel 1-[3-(2-methoxyethylthio)propionyl]-3,5-bis(benzylidene)-4-piperidones” (Bioorg Med Chem, 2016).)
